This note sets out measurements from PMC5814953 (Nucleic Acids Research, 2017).

For one test, the system named is Sim3-FLAG. Nature of the test: Biotinylated peptide pull-down of Sim3-FLAG from yeast cell extract, immunoblot. The class given is binding, Schizosaccharomyces pombe. On the technique in general: In western blotting, separated proteins are transferred to a membrane and probed.
Another test deals with Ani1. Nature of the test: 2D 1H ROESY NMR, cis-trans isomerization of NTD peptide by Ani1. The class given is biochemical, Schizosaccharomyces pombe.
A further test has as its system Ani2. Nature of the test: 2D 1H ROESY NMR, cis-trans isomerization of NTD peptide by Ani2. The class given is biochemical, Schizosaccharomyces pombe.
A short description of test [1]: 2D 1H ROESY NMR of NTD peptide in the absence of isomerase. The class given is physicochemical. The following applies: pH 6.5, 25°C. In short, it runs like this:
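Synthetic NTD peptide at 2 mM in 20 mM phosphate buffer (90% H2O/10% D2O), pH 6.5, run at 25°C. No isomerase was added; the paired runs contained 0.03 mM bacterially produced Ani1 or Ani2.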

In test [2] the target is T1, Sim3-His, bacterially purified recombinant Sim3 protein (S. pombe, UniProt Q9USQ4 1-396).
T1 sequence (looked up): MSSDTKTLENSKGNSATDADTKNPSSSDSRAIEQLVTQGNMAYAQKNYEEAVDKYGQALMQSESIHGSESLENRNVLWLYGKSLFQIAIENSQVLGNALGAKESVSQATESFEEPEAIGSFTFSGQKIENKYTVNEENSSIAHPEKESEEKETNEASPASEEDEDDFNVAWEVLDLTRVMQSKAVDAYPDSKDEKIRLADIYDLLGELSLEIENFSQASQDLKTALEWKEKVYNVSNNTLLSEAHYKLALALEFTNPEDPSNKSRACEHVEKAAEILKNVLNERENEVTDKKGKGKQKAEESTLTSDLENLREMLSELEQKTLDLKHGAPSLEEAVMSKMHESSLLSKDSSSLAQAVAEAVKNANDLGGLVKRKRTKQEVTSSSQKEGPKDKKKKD
Kind of test: ITC. On the technique in general: In ITC the heat of successive injections is recorded.

Ends that are not written are not given here. Peptide text beside a SMILES is read from it. * marks the point of attachment. Biotin = O=C1N[C@H]2[C@H](CS[C@H]2CCCCC(=O)*)N1

Turning to `CC[C@H](C)[C@H](NC(=O)[C@@H]1CCCN1C(=O)[C@H](CC(=O)O)NC(=O)CNC(=O)[C@@H]1CCCN1C(=O)[C@H](CCC(=O)O)NC(=O)[C@H](C)NC(=O)[C@H](CCSC)NC(=O)[C@H](CC(C)C)NC(=O)[C@H](CO)NC(=O)[C@H](CCCCN)NC(=O)[C@H](CCCCN)NC(=O)[C@H](C)NC(=O)[C@@H](N)CCSC)C(=O)N1CCC[C@H]1C(=O)N[C@@H](CCCNC(=N)N)C(=O)N1CCC[C@H]1C(=O)N[C@@H](CCCNC(=N)N)C(=O)N[C@@H](CCCCN)C(=O)N[C@@H](CCCCN)C(=O)N[C@@H](CCCNC(=N)N)C(=O)N[C@@H](Cc1ccc(O)cc1)C(=O)N[C@@H](CCCNC(=N)N)C(=O)N1CCC[C@H]1C(=O)NCC(=O)N[C@H](C(=O)N[C@H](C(=O)N[C@@H](C)C(=O)N[C@@H](CC(C)C)C(=O)N[C@@H](CCCNC(=N)N)C(=O)N[C@@H](CCCCNC(=O)CCCC[C@@H]1SC[C@@H]2NC(=O)N[C@@H]21)C(=O)O)[C@@H](C)O)[C@@H](C)O` [WT SpCENP-A NTD] (H-MAKKSLMAEPGDPIPRPRKKRYRPGTTALRK(Biotin)-OH; N-terminus and C-terminus assumed), the “reduction of Sim3-FLAG interaction” value in the test with Sim3-FLAG (WT peptide, absence of both ani1 and ani2, vs WT cells (1–0.57)) is ~43%. For the same molecule, the “effect of single null mutation of ani1 or ani2 on Sim3-FLAG binding (in words)” value in the test with Sim3-FLAG (Δani1 or Δani2 single mutant cell extract, Figure 6B bottom gel) was “did not grossly affect the binding”.

Regarding SLMAEPGDPIPRPR, the cis-trans exchange cross-peaks result in the test on Ani1 (presence of 0.03 mM Ani1, 2 mM peptide, 20 mM phosphate (90% H2O + 10% D2O, pH 6.5), 25°C) was “two prominent and reproducible exchange cross-peaks corresponding to Ile14 and Arg16”; in the test on Ani2 (presence of 0.03 mM Ani2, 2 mM peptide, 20 mM phosphate (90% H2O + 10% D2O, pH 6.5), 25°C), “two prominent and reproducible exchange cross-peaks corresponding to Ile14 and Arg16”; in test [1] (absence of Ani1 or Ani2, 2 mM peptide, 20 mM phosphate) it was “no cross-peaks were observed”. In addition, the “cross peaks corresponding to P10 or P13” value in the test with Ani1 (presence of Ani1, 2 mM peptide, pH 6.5, 25°C) is on record as “No cross peaks were found corresponding to P10 or P13”; in the test on Ani2 (presence of Ani2, 2 mM peptide, pH 6.5, 25°C), “No cross peaks were found corresponding to P10 or P13”. The “speed of the cis- and trans-conformational switch” value in test [1] (absence of Ani1 or Ani2, too slow to be detected under the NMR time scale, 2 mM peptide) is < 0.1 s⁻¹.

B1: SpCENP-A NTD 4PA peptide (quadruple P-to-A mutations of the GRANT prolines), biotinylated (peptide, UniProt Q9Y812 1-20, looked up)
peptide: MAKKSLMAEAGDAIARARKK
modifications: also: biotinylated, position not given here
For the molecule B1, the equilibrium dissociation constant (Kd) (usually the constant that tells how readily two partners part at equilibrium) in test [2] came to 4.5 µM.
